Common to all, as to type: functional
For one assay, the system named is A549. The assay is described as follows: Antiproliferative activity against human A549 cells by sulforhodamine B assay. In outline:
(§1)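 Cells in RPMI 1640 (25 mM HEPES, 2 mM L-glutamine, 10% heat-inactivated FBS, antibiotics) at 37 °C, 5% CO2. Seeded at 3–5 × 10³/well with graded concentrations, paclitaxel as assay control, for 72 h. TCA-fixed, stained with 0.04% SRB, dye dissolved in 10 mM Tris, A515 read. GI50 is the concentration halving absorbance versus untreated cells; three or more experiments.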

The subject of a further assay is DU-145. The assay is described as follows: Antiproliferative activity against human DU145 cells by sulforhodamine B assay. In outline:
as §1

The test system of a further assay is KB. The assay is described as follows: Antiproliferative activity against human KB cells by sulforhodamine B assay. In outline: as §1
(The SRB assay estimates cell density from bound dye.)

A short description of assay [1]: Antiproliferative activity against multidrug-resistant P-gp expressing human KBVIN cells by sulforhodamine B assay. In a few lines:
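Vincristine-resistant KB subline kept in 100 nM vincristine, then grown 7–10 days without it before testing. RPMI 1640 with 10% FBS, 37 °C, 5% CO2. 3–5 × 10³ cells/well exposed 72 h to a concentration series, paclitaxel as assay control. SRB staining after TCA fixation, A515 read. GI50 is the 50% absorbance reduction versus untreated cells; three or more experiments.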

The nature of assay [2]: Selectivity ratio of GI50 for human KB cells to GI50 for multidrug-resistant P-gp expressing human KBVIN cells. In outline: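 Ratio of GI50 in parental KB to GI50 in P-gp-overexpressing KB-VIN. […] KB-VIN cells were grown 7–10 days without vincristine before the assay.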

Molecules are shown by their SMILES.

Among the data in ChEMBL document CHEMBL3400028, “Evaluation of Aconitum diterpenoid alkaloids as antiproliferative agents” (2015) are GI50 and RatioGI50 values, retold here.

The term GI50 denotes the concentration that inhibits growth by half. A lower GI50 goes with more potent growth inhibition.

Take `CCN1C(=O)[C@]2(COC(=O)c3ccccc3N)CC[C@H](OC)[C@]34C1[C@@](O)([C@@H](OC)[C@H]23)[C@@]1(O)C[C@H](OC)[C@H]2C[C@@H]4[C@@H]1[C@H]2OC`: the GI50 (with A549; in the assay on DU-145; in the assay with KB; in assay [1]) was more than 20 µM each time. Further, the RatioGI50 in assay [2] is more than 20.

Consider `C=C1[C@H]2C[C@@H]3C4N5C[C@]6(C)CCC[C@@]47[C@@H]6[C@@]5(OC(=O)c4ccc([N+](=O)[O-])cc4)C[C@]3([C@@H]1OC(=O)c1ccc([N+](=O)[O-])cc1)[C@H]7[C@H]2OC(=O)c1ccc([N+](=O)[O-])cc1`, for which the GI50 (in the assay with A549; in the assay on DU-145; with KB; in assay [1]) was more than 20 µM in each case. For the same molecule, the RatioGI50 in assay [2] is reported as more than 20.

Consider `CCN1C[C@@]2(COC)[C@H]3[C@@H](OC)[C@H]4C1[C@]3([C@@H](OC)C[C@H]2OC(C)=O)[C@@H]1C[C@@]2(O)[C@H](OC(=O)c3ccc(OC)cc3)[C@@H]1[C@]4(OC(C)=O)[C@@H](OC(C)=O)[C@@H]2OC`, for which the 50% growth inhibitory concentration (GI50) (in the assay on A549; with DU-145; in the assay on KB; in assay [1]) was more than 20 µM throughout. Moreover, the RatioGI50 in assay [2] is recorded as more than 20.

As to `C=C1[C@H]2C[C@@]3([C@@H]1OC(C)=O)[C@@H](C[C@@H]2OC(C)=O)[C@@]12C4[C@@H]3C[C@@H]1[C@@](C)(CC[C@@H]2O)CN4CC`, the concentration for 50% growth inhibition (GI50) (in the assay on A549; in the assay on DU-145; in the assay on KB; in assay [1]) was more than 20 µM in each case. In assay [2], the RatioGI50 is on record as more than 20.

Regarding `C=C1[C@@H](OC(C)=O)[C@]23C[C@@H]1[C@@H](O)C[C@H]2[C@@]12C4C3C[C@@H]1[C@@]1(C)CC[C@H]2OC1N4CC` [DEHYDROLUCIDUSCULINE], the GI50 (with A549; with DU-145; in the assay on KB; in assay [1]) was more than 20 µM each time. Further, the RatioGI50 in assay [2] is recorded as more than 20.

On to `COC[C@@]12CC[C@H](OC)[C@]34C(C([C@H](OC)[C@H]13)[C@]1(OC(C)=O)[C@H]3[C@@H](OC(=O)c5ccccc5)[C@](O)(C[C@H]34)[C@@H](OC)[C@@H]1O)N(C)C2` [HYPACONITINE], for which the 50% growth inhibitory concentration (GI50) (in the assay with A549; in the assay with DU-145; in the assay with KB; in assay [1]) was more than 20 µM each time. For the same molecule, the RatioGI50 in assay [2] was more than 20.

On to `CO[C@H]1[C@@H]2C[C@@H]3[C@H]1[C@](O)(C[C@@H]2OC)[C@@]1(O)C2N=C[C@]4(COC(=O)c5ccccc5N)CC[C@H](OC)[C@@]23[C@@H]4[C@@H]1OC`, for which the concentration for 50% growth inhibition (GI50) (in the assay with A549; in the assay with DU-145; in the assay with KB; in assay [1]) was more than 20 µM in each case. Moreover, the RatioGI50 in assay [2] is on record as more than 20.

Regarding `C=C1[C@H]2C[C@@H]3C4N5C[C@]6(C)CCC[C@@]47[C@@H]6[C@@]5(O)C[C@]3([C@@H]1O)[C@H]7[C@H]2OC(=O)c1cccnc1`, the GI50 (with A549; with DU-145; in the assay on KB; in assay [1]) was more than 20 µM each time. In addition, the RatioGI50 in assay [2] was more than 20.

On to `C=C1[C@H]2C[C@@H]3C4N5C[C@]6(C)CCC[C@@]47[C@@H]6[C@@]5(O)C[C@]3([C@@H]1OC(=O)CC)[C@H]7[C@H]2OC(=O)CC`, for which the GI50 (with A549; in the assay on DU-145; with KB; in assay [1]) was more than 20 µM in each case. Also, the RatioGI50 in assay [2] is more than 20.
